The values below come from ChEMBL document CHEMBL1134288, “Design and optimization of 20-O-linked camptothecin glycoconjugates as anticancer agents” (J Med Chem, 2001).

The test system of one experiment is HT-29. The experiment is described as follows: In vitro cytotoxic activity against human colon cancer cell line HT-29 using MTT growth inhibition assay. It counts as functional, cell-based. Summed up: (§1)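 Cells were grown in RPMI 1640 with 10% FCS, trypsinized at confluence and plated at 50,000 cells/mL, then left 1 day. Compounds in DMSO or water were added, and growth was read 6 days later by MTT (5 mg/mL stock, 5 h at 37 °C). Formazan was dissolved in 2-propanol/water and absorbance read at 595 nm; IC50 was derived from this read-out.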

In a further experiment the test system is SW480. The experiment is described as follows: In vitro cytotoxic activity against human colon cancer cell line SW480 using MTT growth inhibition assay. It is filed as functional, cell-based. The procedure, abridged: as §1
Another experiment concerns B16-F10. The experiment is described as follows: In vitro cytotoxic activity against murine melanoma cell line B16F10 using MTT growth inhibition assay. It is filed as functional, cell-based. Conditions: Mus musculus. The procedure, abridged:
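This murine melanoma line was grown in RPMI 1640 with 10% FCS, trypsinized at confluence and seeded at 20,000 cells/mL, then left 1 day. Compounds in DMSO or water were added. After 6 days, MTT (5 mg/mL stock) was added for 5 h at 37 °C, formazan was dissolved in 2-propanol/water, and absorbance was read at 595 nm to give IC50.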

The species named for experiment [1] is Homo sapiens. The experiment is described as follows: In vitro No effect conc (NOEC) with respect to elevated levels of Lactate dehydrogenase (LDH) using primary hepatocytes of human. It counts as functional, Hepatocyte. Summed up:
(§2)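 Primary hepatocytes were isolated by two-step liver perfusion: first an EGTA (0.5 mM)/HEPES buffer, then a HEPES (pH 7.4) buffer with CaCl2 and collagenase type IV. Cells were cultured in collagen sandwich gels in supplemented medium with 10% FCS, then given 48 h adaptation. DMSO stocks (3 mM) were diluted in medium. Treatment ran 1-7 days with daily medium change, and ALT, AST and LDH were read in the supernatant.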

The species entered for experiment [2] is Canis familiaris. Kind of experiment: In vitro No effect conc (NOEC) with respect to elevated levels of alanine aminotransferase (ALT) using primary hepatocytes of dog. It is filed as functional, Canis lupus familiaris, Hepatocyte. The procedure, abridged: as §2
The species named for experiment [3] is Homo sapiens. Kind of experiment: In vitro No effect conc (NOEC) with respect to elevated levels of aspartate aminotransferase (AST) using primary hepatocytes of human. It is filed as functional, Hepatocyte. Summed up: as §2
The species entered for experiment [4] is Rattus norvegicus. The experiment is described as follows: In vitro No effect conc (NOEC) with respect to elevated levels of aspartate aminotransferase (AST) using primary hepatocytes of rat. It is filed as functional, Hepatocyte. The procedure, abridged:
as §2

The species entered for experiment [5] is Rattus norvegicus. Kind of experiment: In vitro No effect conc (NOEC) with respect to elevated levels of alanine aminotransferase (ALT) using primary hepatocytes of rat. It counts as functional, Hepatocyte. Summed up:
as §2

For experiment [6], the species on record is Canis familiaris. The experiment is described as follows: In vitro No effect conc (NOEC) with respect to elevated levels of aspartate aminotransferase (AST) using primary hepatocytes of dog. It is filed as functional, Canis lupus familiaris, Hepatocyte. The procedure, abridged: as §2
The species named for experiment [7] is Homo sapiens. Kind of experiment: In vitro No effect conc (NOEC) with respect to elevated levels of alanine aminotransferase (ALT) using primary hepatocytes of human. It is filed as functional, Hepatocyte. The procedure, abridged: as §2
Experiment [8] is filed under the species Canis familiaris. Kind of experiment: In vitro No effect conc (NOEC) with respect to elevated levels of Lactate dehydrogenase (LDH) using primary hepatocytes of dog. It counts as functional, Canis lupus familiaris, Hepatocyte. Summed up:
as §2

For experiment [9], the species on record is Rattus norvegicus. Kind of experiment: In vitro No effect conc (NOEC) with respect to elevated levels of Lactate dehydrogenase (LDH) using primary hepatocytes of rat. It counts as functional, Hepatocyte. The procedure, abridged: as §2

As for `CC[C@@]1(OC(=O)CNC(=O)[C@H](Cc2c[nH]cn2)/N=C(\S)Nc2ccc(O[C@H]3O[C@@H](C)[C@@H](O)[C@@H](OC)[C@@H]3O)cc2)C(=O)OCc2c1cc1n(c2=O)Cc2cc3ccccc3nc2-1`, the concentration for half-maximal inhibition (IC50) in the experiment on HT-29 amounted to 10 nM; in the experiment on SW480, 15 nM; in the experiment on B16-F10, 30 nM.
With `CC[C@@]1(OC(=O)[C@H](NC(=O)[C@H](Cc2c[nH]cn2)/N=C(\S)Nc2ccc(O[C@H]3O[C@@H](C)[C@@H](O)[C@@H](OC)[C@@H]3O)cc2)C(C)C)C(=O)OCc2c1cc1n(c2=O)Cc2cc3ccccc3nc2-1`, the IC50 in the experiment with HT-29 turned out to be 160 nM; in the experiment with SW480 it was 230 nM; in the experiment on B16-F10, 600 nM.
With `CC[C@@]1(OC(=O)C(NC(=O)[C@H](CCCN=C(N)N)/N=C(\S)Nc2ccc(O[C@H]3O[C@@H](C)[C@@H](O)[C@@H](OC)[C@@H]3O)cc2)C(C)C)C(=O)OCc2c1cc1n(c2=O)Cc2cc3ccccc3nc2-1` (stereo partly specified), the IC50 was 100 nM with HT-29, 170 nM with SW480 and 400 nM in the experiment with B16-F10.
For `CC[C@@]1(OC(=O)[C@H](NC(=O)[C@H](CCCN=C(N)N)/N=C(\S)Nc2ccc(O[C@H]3O[C@@H](C)[C@@H](O)[C@@H](OC)[C@@H]3O)cc2)C(C)C)C(=O)OCc2c1cc1n(c2=O)Cc2cc3ccccc3nc2-1`, the half-maximal inhibitory concentration (IC50) with HT-29 is 100 nM; in the experiment with SW480, 110 nM; with B16-F10, 400 nM.
Take `CC[C@@]1(OC(=O)[C@H](NC(=O)[C@H](CCCCN)/N=C(\S)Nc2ccc(O[C@H]3O[C@@H](C)[C@@H](O)[C@@H](OC)[C@@H]3O)cc2)C(C)C)C(=O)OCc2c1cc1n(c2=O)Cc2cc3ccccc3nc2-1`: the IC50 in the experiment on HT-29 was 120 nM; in the experiment on SW480, 150 nM; in the experiment with B16-F10 it was 600 nM.
Consider `CC[C@@]1(OC(=O)C(NC(=O)[C@H](CCCCN)/N=C(\S)Nc2ccc(O[C@H]3O[C@@H](C)[C@@H](O)[C@@H](OC)[C@@H]3O)cc2)C(C)C)C(=O)OCc2c1cc1n(c2=O)Cc2cc3ccccc3nc2-1` (stereo partly specified), for which the NOEC was 30 µM in the experiment listed under Homo sapiens [1]; 10 µM in the experiment filed under Canis familiaris [2]; 30 µM in the experiment filed under Homo sapiens [3]; 30 µM in the experiment listed under Rattus norvegicus [4]; 30 µM in the experiment filed under Rattus norvegicus [5]; 30 µM in the experiment filed under Canis familiaris [6]. The NOEC in the experiment listed under Homo sapiens [7], in the experiment listed under Canis familiaris [8] and in the experiment filed under Rattus norvegicus [9] was 30 µM each time. The 50% inhibitory concentration (IC50) was found to be 150 nM with HT-29, 170 nM in the experiment with SW480 and 700 nM in the experiment on B16-F10.
Regarding `CC[C@@]1(OC(=O)C(NC(=O)[C@H](Cc2c[nH]cn2)/N=C(\S)Nc2ccc(O[C@H]3O[C@@H](C)[C@@H](O)[C@@H](OC)[C@@H]3O)cc2)C(C)C)C(=O)OCc2c1cc1n(c2=O)Cc2cc3ccccc3nc2-1` (stereo partly specified), the NOEC is 30 µM in the experiment listed under Homo sapiens [1]; 10 µM in the experiment listed under Canis familiaris [2]; 30 µM in the experiment listed under Homo sapiens [3]; 10 µM in the experiment listed under Rattus norvegicus [4]; 10 µM in the experiment filed under Rattus norvegicus [5]; 10 µM in the experiment filed under Canis familiaris [6]. For the same compound, the NOEC in the experiment filed under Homo sapiens [7] stood at 30 µM; in the experiment listed under Canis familiaris [8], 10 µM; in the experiment listed under Rattus norvegicus [9], 10 µM. Moreover, the 50% inhibitory concentration (IC50) is 60 nM with HT-29, 170 nM with SW480 and 250 nM in the experiment on B16-F10.
On to `CC[C@@]1(OC(=O)CNC(=O)[C@H](CCCCN)/N=C(\S)Nc2ccc(O[C@H]3O[C@@H](C)[C@@H](O)[C@@H](OC)[C@@H]3O)cc2)C(=O)OCc2c1cc1n(c2=O)Cc2cc3ccccc3nc2-1`, for which the half-inhibitory concentration (IC50) with HT-29 turned out to be 10 nM; in the experiment on SW480 it was 30 nM; in the experiment on B16-F10, 50 nM.
Turning to `CC[C@@]1(O)C(=O)OCc2c1cc1n(c2=O)Cc2cc3c(CN(C)C)c(O)ccc3nc2-1.Cl` [TOPOTECAN HYDROCHLORIDE], the NOEC is 10 µM in the experiment filed under Homo sapiens [1]; 1 µM in the experiment listed under Canis familiaris [2]; 1 µM in the experiment filed under Homo sapiens [3]; 0.1 µM in the experiment filed under Rattus norvegicus [4]; 0.1 µM in the experiment filed under Rattus norvegicus [5]; 0.1 µM in the experiment filed under Canis familiaris [6]. Besides, the NOEC in the experiment filed under Homo sapiens [7] is 0.1 µM; in the experiment filed under Canis familiaris [8] it was 1 µM; in the experiment listed under Rattus norvegicus [9], 1 µM.
